RGS4 pot: RGS4 potentiation or activation. HEK293 M3R/inducible RGS4, carbachol calcium flux Fluo4; active compounds read low. B-score at 10 µM. actives 0.92% (n = 310,000). AID 463111;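 active = B-score of the integrated calcium signal more than 4 SD below the library mean, with starting fluorescence not abnormally high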;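 note: negative B-score means reduced calcium response which marks RGS4 activation or potentiation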
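Material: Inducible-RGS4 HEK293 cells carrying M3 receptor; also added: carbachol at ECmax as muscarinic agonist stimulus; incubation: compound preincubation 20 min at room temperature before agonist; signal: Fluo4-AM (2 µM) calcium-flux fluorescence, kinetic read; measure: integrated calcium ratio converted to B score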
MrgX1 agonist: activates human MrgX1 receptor signaling; MrgX1-HEK293 cells, Fluo-4 calcium fluorescence, agonist mode; active compounds read high; actives 0.44% (n = 310,000); AID 588627; B-score at 10 µM; Q96LB2;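 active = calcium response B-score plate-corrected fluorescence ratio at least 3 library SD, with starting fluorescence B-score inside 5 SD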
Target sequence (Q96LB2 whole entry, looked up): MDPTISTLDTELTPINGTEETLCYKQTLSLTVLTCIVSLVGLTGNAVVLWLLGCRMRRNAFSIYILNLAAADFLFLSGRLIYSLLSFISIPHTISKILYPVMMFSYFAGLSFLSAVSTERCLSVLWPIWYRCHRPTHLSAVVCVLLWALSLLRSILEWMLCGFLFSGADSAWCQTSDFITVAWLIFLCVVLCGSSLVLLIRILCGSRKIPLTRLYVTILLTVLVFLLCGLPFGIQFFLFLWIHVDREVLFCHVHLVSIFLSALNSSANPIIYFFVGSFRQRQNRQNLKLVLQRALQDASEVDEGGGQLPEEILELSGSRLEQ
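Material: MrgX1-expressing HEK293 cells; input: 15,000 cells per well; doses: test compound given as first of three sequential additions; schedule: overnight plating before 1 h dye loading; technique: Fluo-4 NW calcium-flux fluorescence, kinetic read; evaluation: baseline-normalised fluorescence change ratio, B-scored; control set: plate-wise positive and negative controls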
MrgX1 allo act: human MrgX1 positive allosteric modulation, primary screen; B-score at 10 µM; AID 588675; actives 0.63% (n = 310,000); MrgX1-HEK293, Fluo-4 calcium flux, FDSS; active compounds read high; Q96LB2;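 active = plate-corrected calcium response at least 3 library SD above typical, normal starting fluorescence, not activating the receptor alone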;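 note: compound read alongside a low EC10 to EC30 dose of BAM8-22 agonist; peak minus trough fluorescence over baseline measured at the second addition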
MrgX1 antagonist: human MrgX1 receptor antagonism, primary screen; Q96LB2; MRGX1-HEK293 calcium flux, Fluo-4, BAM8-22 antagonism; active compounds read low; B-score at 10 µM; actives 1.3% (n = 310,000); AID 588676;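 active = calcium-response B-score plate-corrected more than 3 library SD below zero, starting fluorescence within 5 deviations, no agonist response on first addition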;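 note: peak minus trough fluorescence over baseline after final BAM8-22 challenge near maximal dose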
RGS4 block: human RGS4 inhibition; P49798; HEK293 M3R/RGS4 inducible, Fluo-4 calcium flux; active compounds read high; triggered by carbachol at its EC20; B-score at 10 µM; actives 0.45% (n = 310,000); AID 463165;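 active = B-score, a plate-corrected calcium signal, over three deviations above library mean, with baseline fluorescence within five deviations of library mean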;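 note: RGS4 expression induced by doxycycline in cells with stable M3 receptor; B-score is computed from the integrated fluorescence ratio over baseline after carbachol; higher B-score means a larger calcium signal and so more RGS4 inhibition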
Target sequence (P49798 whole entry, looked up): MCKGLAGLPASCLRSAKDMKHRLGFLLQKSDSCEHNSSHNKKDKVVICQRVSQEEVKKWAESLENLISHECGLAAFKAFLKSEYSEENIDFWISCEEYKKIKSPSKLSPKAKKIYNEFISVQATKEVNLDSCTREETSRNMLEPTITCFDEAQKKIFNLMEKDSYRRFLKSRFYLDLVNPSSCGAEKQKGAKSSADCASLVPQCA
Of the large screens only hits and unclear results are named; the others gave an inactive call. Only some compounds are listed: those with a hit (about 3.5% of all), similar ones and a draw of the others.

O=C(CSc1nnc(-c2ccccc2Cl)o1)N1CCCC1	none
C[C@H](O)[C@H](O)[C@H]1CNc2nc(N)[nH]c(=O)c2N1	MrgX1 antagonist -5.4
COc1cc(C(=O)NCc2ccc(F)cc2)cc(Cl)c1OC	none
Cc1ccc(C(=O)O/N=C2\CC3CCC2(C)C3(C)C)cc1 (configuration not stated)	MrgX1 allo act 6.6
CC1(C)Cc2c(sc3c2c(=N)n(Cc2ccco2)c(=O)n3Cc2ccc(F)cc2)CO1	MrgX1 antagonist -4.6 (no result: RGS4 pot, RGS4 block)
CC(=O)c1cccc(S(=O)(=O)NC2CCCCCC2)c1	none
Cc1cc(C)cc(OCC(=O)NNC(=S)NC(=O)C2CC2)c1	MrgX1 agonist 32.1
N#Cc1ccc(N=c2ssnc2Cl)cc1	MrgX1 agonist 31
Cc1ccc(N2C(=O)C(F)(F)C2c2ccccc2)cc1 (configuration not stated)	none
COc1ccc(-c2csc(NC(=O)CSc3nc4ccccc4c(=O)[nH]3)n2)cc1	none
COC(=O)c1cn(CCOc2ccccc2)c2ccccc12	none
Cc1ccc(C)c(-n2c3nc(=O)[nH]c(=O)c-3cc3cc([N+](=O)[O-])ccc32)c1	MrgX1 agonist 33.7 (no result: RGS4 pot, RGS4 block)
COc1cc2ccccc2cc1C(=O)Nc1sc2c(c1C(N)=O)CCN(C(C)C)C2	RGS4 pot -7.49
CC1CCCCN1CCNC(=O)c1ccc2c(c1)N(Cc1ccccc1F)C(=O)c1ccccc1S2=O (configuration not stated)	RGS4 pot -7.4
O=C(COc1ccccc1)N1CCN=C1SCc1cccnc1	none
CC(OC(=O)c1cccc([N+](=O)[O-])c1)C(=O)NCc1ccc2c(c1)OCO2 (configuration not stated)	MrgX1 antagonist -5.9
Cc1ccc(S(=O)(=O)NCCC2=CCCCC2)cc1C(N)=O	none
O=C(c1cc(COc2ccc(F)cc2Cl)on1)N1CCC(c2ccncc2)CC1	none
COC(=O)C(CC(C)C)NC(=O)CNC(=O)c1ccccc1C (configuration not stated)	none
CCOc1ccccc1NC1=C(Cl)C(=O)N(c2ccc(OC)cc2)C1=O	MrgX1 allo act 7.9
Cc1cc(N2CCCC2)ccc1/C=C1\NC(=S)N(C)C1=O	MrgX1 agonist 44
COc1cc(C(=O)N/N=C/c2ccc(OC(=O)c3ccccc3)c(OC)c2)ccc1O	none
CCOc1cc(/C=C2\SC(=S)N(NC(=O)c3cccnc3)C2=O)ccc1O	MrgX1 antagonist -5.9
CN(C(=O)COC(=O)c1cccnc1Nc1ccccc1F)C1CCS(=O)(=O)C1 (configuration not stated)	none
CCOC(=O)c1c(-c2ccccc2)nnn1-c1nc(OCC)nc(N2CCCCC2)n1	RGS4 pot -8.67
COc1cc(CN2CCCC(N3CCc4ccccc4C3)C2)c(Cl)cc1O (configuration not stated)	none
COc1ccc(Br)cc1C(C[N+](=O)[O-])c1c(N)n(C)c(=O)n(C)c1=O (configuration not stated)	none
CCN1/C(=C/C=C/c2sc3ccccc3[n+]2CC)Sc2ccccc21	RGS4 pot -7.02, MrgX1 antagonist -4.62
CCOc1ccc(OCCOC(=O)CNC(=O)c2ccc(Cl)cc2Cl)cc1	MrgX1 antagonist -7
CCOc1ccc2nc(N3CCC(C(=O)N4CCN(c5ncccn5)CC4)CC3)sc2c1	MrgX1 antagonist -8.08
O=C(c1ccccc1[N+](=O)[O-])N1N=C(c2ccccc2)CC1(O)C(F)(F)F (configuration not stated)	RGS4 pot -9.28
CCOC(=O)C1=C(CC)Nc2ccccc2N=C1NC(=O)c1ccc(S(=O)(=O)N2CCCC2)cc1	none
O=C1CSC(c2cccc([N+](=O)[O-])c2)N1c1ccc(O)cc1 (configuration not stated)	none
COc1ccccc1NC(=S)N(C(C)C)C(C)c1ccccn1 (configuration not stated)	none
CCOc1cc(N2CCOCC2)c(OCC)cc1NC(=O)CN1C(=O)NC(C)(C2CC2)C1=O (configuration not stated)	MrgX1 antagonist -4.75
CSc1cccc(NC(=O)c2ccc(CN3CCc4ccccc4C3)cc2)c1	MrgX1 antagonist -8.2
O=C(CCC1CCN(Cc2ccccc2Cl)CC1)NC1CC1	none
COc1ncccc1C(=O)N1CCCC(C(=O)c2cc(F)ccc2F)C1 (configuration not stated)	none
O=C(N/N=C/c1ccc[nH]1)c1ccc(COc2cccc3cccnc23)cc1	MrgX1 allo act 7.84, MrgX1 antagonist -7.17
Cc1ccc(OCCn2ncc3ccccc3c2=O)c(C)c1	none
CC(C)COc1ccc(C(=O)NC(Cc2c[nH]c3ccccc23)C(=O)NN)cc1 (configuration not stated)	none
CCC(=O)N1CCN(c2ccc(NC(=O)COc3ccc(C)cc3C)cc2)CC1	none
O=c1cc(N2CCCCC2)c(-c2ccccc2)nn1Cc1c(Cl)cccc1Cl	RGS4 pot -7.1
COc1cccc(NC(=O)c2nc(SC)ncc2Cl)c1	none
CCn1ncc(/C=C/C(=O)NCc2cn(C)nc2C)c1C	MrgX1 antagonist -4.75
CCC1(C)Cc2ccccc2-c2nc(NN)[nH]c(=O)c21 (configuration not stated)	none
N#Cc1c2ccc(O)cc2n2ccccc12	MrgX1 agonist 46
COc1ccc(/C=C2\SC(=O)N(CC(=O)NN3CCN(C)CC3)C2=O)cc1OC	none
CC(C)COc1ccc(C(=O)CCN2CCCCC2)cc1	none
CC(=O)Nc1cccc(NC(=O)CSc2ncc(-c3ccc(Cl)cc3)n2Cc2ccco2)c1	RGS4 pot -8.6
COc1ccc(/C=N/NC(=S)Nc2ccccc2[N+](=O)[O-])cc1O	MrgX1 allo act 6.8
CC(C)n1nc(C(=O)Nc2nnc(SCc3c(Cl)cccc3Cl)s2)c2ccccc2c1=O	MrgX1 antagonist -6.24
CCC(=NC(C)c1ccccc1)c1c(O)n(C)c(=O)n(C)c1=O (configuration not stated)	MrgX1 antagonist -7.4
COc1ccc(C)cc1S(=O)(=O)Nc1ccc(-n2c(C)nc3ccccc3c2=O)cc1	none
Cc1cc(/C=N\NC(=O)CC(=O)NC2CCCCC2)c(C)n1-c1cccc(Cl)c1Cl	MrgX1 antagonist -6.31
O=C(c1ccc(Cn2cc(Br)cn2)cc1)N1N=C(C(F)F)CC1(O)C(F)F (configuration not stated)	RGS4 pot -7.88
CC(C)CN(C(=O)COC(=O)COc1ccc2ccccc2c1)c1c(N)n(Cc2ccccc2)c(=O)[nH]c1=O	MrgX1 antagonist -6.4
Cc1cc(C)c2nc(-c3ccncc3)cc(C(=O)N3CCN(Cc4ccccc4Cl)CC3)c2c1	RGS4 pot -7.4
C/C(=N\O)C(C)(C)Nc1ccc(Br)cc1	MrgX1 agonist 26
COc1ccc(C(=O)c2sc3nc(C)cc(-c4cccs4)c3c2N)cc1	none (no result: MrgX1 agonist, MrgX1 allo act, MrgX1 antagonist)
CC(C)n1nc(C(=O)Nc2nc3ccc(S(C)(=O)=O)cc3s2)c2ccccc2c1=O	none
CCc1ccc(O)c(-c2cc(C(=O)Nc3cccnc3)[nH]n2)c1	none
O=c1c2ccccc2c(-c2n[nH]c(=S)o2)nn1Cc1ccccc1	none
Cc1cc(NC(=O)c2ccc(F)cc2)n(CCOC(=O)c2ccc(F)cc2)n1	none
O=S(=O)(c1ccc(F)cc1)c1nc(-c2ccco2)oc1Nc1ccc(F)cc1	none

High-throughput results as filed in PubChem.
